# Data reported in ChEMBL document CHEMBL1154729, “Discovery of novel antitubercular 2,10-dihydro-4aH-chromeno[3,2-c]pyridin-3-yl derivatives” (Eur J Med Chem, 2010).
# Legend:
# Vero = test: Cytotoxicity against african green monkey Vero cells after 72 hrs by MTT assay; assay type: cell-based; settings: Chlorocebus sabaeus
# Method in brief: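 Vero monkey kidney cells exposed to compounds by serial double dilution up to 62.5 µg/mL for 72 h. Viability read from cellular MTT conversion to formazan (Cell Titer 96 non-radioactive proliferation assay); IC50 reported.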
# [1] = system: Mycobacterium tuberculosis; test: Antimycobacterial activity against Mycobacterium tuberculosis H37Rv by agar dilution method; assay type: functional
# Method in brief: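 Agar dilution MIC on Middlebrook 7H11 agar supplemented with OADC, following NCCLS-like procedure; determined in duplicate.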
# [2] = system: Mycobacterium tuberculosis; test: Antimycobacterial activity against Mycobacterium tuberculosis ATCC 35801 infected in CD1 mouse assessed as bacterial load in lungs at 25 mg/kg, ip administered 10 days postinfection for 10 days measured after 35 days of infection (Rvb=7.99 +/- 0.16 log CFU); assay type: functional; settings: route intraperitoneal
# [3] = system: Mycobacterium tuberculosis; test: Antimycobacterial activity against Mycobacterium tuberculosis ATCC 35801 infected in CD1 mouse assessed as bacterial load in spleen at 25 mg/kg, ip administered 10 days postinfection for 10 days measured after 35 days of infection (Rvb=9.02 +/- 0.21 log CFU); assay type: functional; settings: route intraperitoneal
# [4] = Selectivity index, ratio of IC50 for african green monkey Vero cells to MIC for Mycobacterium tuberculosis H37Rv; assay type: functional
SMILES,IC50 (Vero) [µM],MIC [1] [µM],log10cfu [2],log10cfu [3],Selectivity Index [4]
CO[C@H]1/C=C/O[C@@]2(C)Oc3c(C)c(O)c4c(O)c(c(/C=N/N5CCN(C)CC5)c(O)c4c3C2=O)NC(=O)/C(C)=C\C=C\[C@H](C)[C@H](O)[C@@H](C)[C@@H](O)[C@@H](C)[C@H](OC(C)=O)[C@@H]1C [RIFAMPIN],> 75.9,0.12,–,–,–
O=C(NCC1=C[C@@H]2Oc3ccccc3C(=O)C2=CN1c1ncc(Br)cc1Br)c1ccc(Cl)c(Cl)c1,50.7,9.82,–,–,–
Cc1ccc2ccc(C(=O)NCC3=C[C@@H]4Oc5ccccc5C(=O)C4=CN3c3ncccc3C)cc2c1,> 128,0.41,–,–,–
CCc1ccc(C(=O)NCC2=C[C@@H]3Oc4ccccc4C(=O)C3=CN2c2ncccc2C)cc1,> 138,0.22,6.88,6.08,629
CC[C@@H](CO)NCCN[C@@H](CC)CO [ETHAMBUTOL],> 306,7.63,–,–,–
O=C(NCC1=C[C@@H]2Oc3ccccc3C(=O)C2=CN1c1ncc(Br)cc1Br)c1ccc(Cl)cc1,> 104,2.95,–,–,–
Cc1cccnc1N1C=C2C(=O)c3ccccc3O[C@H]2C=C1CNC(=O)c1ccc(Cl)cc1,136,1.7,–,–,–
Cc1cccnc1N1C=C2C(=O)c3ccccc3O[C@H]2C=C1CNC(=O)c1ccccc1,> 148,7.36,–,–,–
O=C(NCC1=C[C@@H]2Oc3ccccc3C(=O)C2=CN1c1ncc(Br)cc1Br)c1ccc(F)cc1,–,10.7,–,–,–
NNC(=O)c1ccncc1 [ISONIAZID],> 456,0.36,5.86,4.71,–
O=C(COc1ccccc1)NCC1=C[C@@H]2Oc3ccccc3C(=O)C2=CN1c1ncc(Br)cc1Br,–,10.5,–,–,–
Cc1cccnc1N1C=C2C(=O)c3ccccc3O[C@H]2C=C1CNC(=O)c1ccc2ccccc2c1,142,0.84,–,–,–
O=C(NCC1=C[C@@H]2Oc3ccccc3C(=O)C2=CN1c1ncc(Br)cc1Br)c1cccc(Cl)c1,104,5.2,–,–,–
Cc1ccc(C(=O)NCC2=C[C@@H]3Oc4ccccc4C(=O)C3=CN2c2ncccc2C)cc1,> 143,1.78,–,–,–
Cc1cccnc1N1C=C2C(=O)c3ccccc3O[C@H]2C=C1CNC(=O)COc1ccccc1,–,13.8,–,–,–
O=C(NCC1=C[C@@H]2Oc3ccccc3C(=O)C2=CN1c1ncc(Br)cc1Br)c1ccc2ccccc2c1,101,2.52,–,–,–
COc1ccc(C(=O)NCC2=C[C@@H]3Oc4ccccc4C(=O)C3=CN2c2ncccc2C)cc1,> 138,1.72,–,–,–
Cc1cccnc1N1C=C2C(=O)c3ccccc3O[C@H]2C=C1CNC(=O)c1cccc(Cl)c1,> 136,1.7,–,–,–
CC1COc2c(N3CCN(C)CC3)c(F)cc3c(=O)c(C(=O)O)cn1c23 (centres undefined) [OFLOXACIN],> 155,2.13,–,–,–
COc1ccc(C(=O)NCC2=C[C@@H]3Oc4ccccc4C(=O)C3=CN2c2ncc(Br)cc2Br)cc1,–,10.5,–,–,–
Cc1ccc2ccc(C(=O)NCC3=C[C@@H]4Oc5ccccc5C(=O)C4=CN3c3ncc(Br)cc3Br)cc2c1,99,1.23,–,–,–
CCc1ccc(C(=O)NCC2=C[C@@H]3Oc4ccccc4C(=O)C3=CN2c2ncc(Br)cc2Br)cc1,105,2.6,–,–,–
Cc1cccnc1N1C=C2C(=O)c3ccccc3O[C@H]2C=C1CNC(=O)c1ccc(F)cc1,> 142,7.09,–,–,–
O=C(NCC1=C[C@@H]2Oc3ccccc3C(=O)C2=CN1c1ncc(Br)cc1Br)c1ccccc1,–,11,–,–,–
Cc1ccc(C(=O)NCC2=C[C@@H]3Oc4ccccc4C(=O)C3=CN2c2ncc(Br)cc2Br)cc1,–,5.38,–,–,–
